This passage reports cytotoxicity results from ChEMBL document CHEMBL4513216, “Probing the Open Global Health Chemical Diversity Library for Multistage-Active Starting Points for Next-Generation Antimalarials” (ACS Infect Dis, 2020).

SMILES strings stand for the structures.

The data set can be described thus: Toxicity liver stage against HepG2, at 10uM. It is filed as cell-based. Details: test concentration 10 uM, cell line HepG2-A16-CD81EGFP. The settings on record: human, HepG2-A16-CD81EGFP cells; read-out: INHIBITION
The procedure, abridged: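 Uninfected HepG2-A16-CD81EGFP cells, 3 × 10^3 per well, 1536-well, plated on prespotted compound at 10 μM final, parasite-free screening media added to match infected plates; puromycin 10 μM positive, DMSO 0.5% negative; run in parallel with 48 h PbLuc assay at 37 °C, 5% CO2; viability by CellTiter-Glo luminescence, normalized to controls.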
With `CCSc1nnc(N(CCC#N)CCC#N)s1`, the cytotoxicity at 10 µM came to 4.91%.

As for `CC(C)(C)CN[C@@H]1CO[C@H](CNC(=O)c2ccncc2)[C@H]1O`, the cytotoxicity at 10 µM is -2.5%.

Regarding `CCCc1cc(=O)[nH]c2nnc(SCC(C)=O)n12`, the cytotoxicity at 10 µM was determined as 7.29%.

In the case of `Cc1ccccc1CSc1nc(=O)n(CCO)c2c1CCC2`, the cytotoxicity at 10 µM stood at 20.6%.

For the compound `Cc1cc(C(=O)N2CCc3ncnc(-c4cnn(C)c4)c3CC2)no1`, the cytotoxicity at 10 µM amounted to 8.88%.

As for `Cc1nccc([C@H]2C[C@@H]3CCN(S(=O)(=O)C4CC4)C[C@H]3O2)n1`, the cytotoxicity at 10 µM was -2.3%.

As to `Cn1cc(N2CC3(CCN(S(C)(=O)=O)C3)CC2=O)cn1` (configuration not stated), the cytotoxicity at 10 µM was determined as 9.04%.

For `COCCNC(=O)c1nc2c(s1)CCCN2c1ccc(C)nn1`, the cytotoxicity at 10 µM amounted to 8.33%.

Regarding `COCC1COCCC12CCN(C(=O)COc1ccccc1C)CC2` (configuration not stated), the cytotoxicity at 10 µM is 2.08%.

As to `Cc1nc(N2CCCC2)nc2c1CCN(C(=O)NC(C)C)CC2`, the cytotoxicity at 10 µM is 2.93%.

On to `Cc1nc2ncc3c(=O)n(C)ccc3n2n1`, for which the cytotoxicity at 10 µM is -15.4%.

For the compound `Cc1ccc(C)c(C(NC(=O)C2CC2)c2cccnc2)c1` (configuration not stated), the cytotoxicity at 10 µM was -3.5%.

Consider `O=C(Cn1cc(-c2ccccc2)ncc1=O)Nc1ccncc1`, for which the cytotoxicity at 10 µM was determined as 11%.

For `O=C(c1cccnc1)N1CCOC(Cc2ccccc2Cl)C1` (configuration not stated), the cytotoxicity at 10 µM came out at 2.12%.

For `CCCn1cc(Cl)c(C(=O)N2C[C@@H](O)[C@H](NC(C)=O)C2)n1`, the cytotoxicity at 10 µM was -0.255%.

Turning to `CCN(CC)c1nc(O)cc(C(C)n2ncc3ccccc3c2=O)n1` (configuration not stated), the cytotoxicity at 10 µM was found to be 2.47%.

As for `Cn1cc(C(=O)N2CCC(c3cc(CCO)n(C)n3)C2)cn1` (configuration not stated), the cytotoxicity at 10 µM was -0.0959%.

With `CC(C)c1[nH]c2ncccc2c1CN1CCC(O)CC1`, the cytotoxicity at 10 µM was 2.57%.

Take `Cn1ccnc1CN1CCOC(Cc2ccccc2)C1` (configuration not stated): the cytotoxicity at 10 µM was -0.479%.

As for `Cc1cncc(C2CCCN2CCO)n1` (configuration not stated), the cytotoxicity at 10 µM is -3.14%.

As for `CCOCC(=O)N1CCC(c2cc3ncccc3c(O)n2)CC1`, the cytotoxicity at 10 µM was -30.1%.

`CC1(C2CCN(CC(N)=O)CC2)CN(Cc2ccccc2)C(=O)CO1` (configuration not stated): the cytotoxicity at 10 µM is -19.9%.

Regarding `Cc1ccccc1CC(=O)N1CC[C@@](O)(CNS(C)(=O)=O)[C@H](O)C1`, the cytotoxicity at 10 µM is -25.6%.

On to `COCC(=O)N1CCCC1c1nc(O)cc(C(C)C)n1` (configuration not stated), for which the cytotoxicity at 10 µM was -15.5%.

For `Cc1cc(-c2cnc(N3CCNC(=O)C3)nc2-c2sccc2C)on1`, the cytotoxicity at 10 µM is -12%.

With `CC(=O)Nc1nc(C2CCN(C(=O)Cc3ccccc3)CC2)cs1`, the cytotoxicity at 10 µM is -11.8%.

For `Cc1cc(CN2CCOC(C)(C(=O)N3CCOCC3)C2)no1` (configuration not stated), the cytotoxicity at 10 µM was -24.2%.

Turning to `COCCC(=O)N1CCC(c2cc(O)n(C)n2)C1` (configuration not stated), the cytotoxicity at 10 µM is -23.1%.

On to `O=C1NCCN1C1CCN(CC(O)c2ccccc2F)CC1` (configuration not stated), for which the cytotoxicity at 10 µM was -0.535%.

As to `CN(C)Cc1ccnc(NS(=O)(=O)CCc2ccccc2)c1`, the cytotoxicity at 10 µM is -3.09%.

On to `O=C(Cc1cccc(O)c1)NCCNc1nccc(C(F)(F)F)n1`, for which the cytotoxicity at 10 µM was 7.48%.

As to `COc1ccccc1CC1CCCN(C(=O)c2nccnc2N)C1` (configuration not stated), the cytotoxicity at 10 µM stood at 5.79%.

`CC(C)OCCC1CCCCN1S(C)(=O)=O` (configuration not stated): the cytotoxicity at 10 µM is 2.43%.

With `CS(=O)(=O)NCCCNC(=O)c1cnc(-c2ccsc2)s1`, the cytotoxicity at 10 µM was -13.7%.

In the case of `CN(C)c1cccc(C(=O)Nc2cnn(CC(N)=O)c2)c1`, the cytotoxicity at 10 µM amounted to 3.63%.

Turning to `C[C@@H]1CN(Cc2ccc(-c3ccncc3)cc2F)CC(C(N)=O)O1` (some centres not stated), the cytotoxicity at 10 µM amounted to 2.4%.

`N#CC1(NC(=O)CN2CCc3c(ncn3C3CC3)C2)CCCC1`: the cytotoxicity at 10 µM was 12.1%.

Regarding `CN1CCOC(CNC(=O)C2(c3cccc(Cl)c3)CC2)C1` (configuration not stated), the cytotoxicity at 10 µM is -3.03%.

Take `COc1ccccc1C(=O)N(Cc1nc(C)cs1)CC1CCCO1` (configuration not stated): the cytotoxicity at 10 µM was determined as 0.136%.

With `O=C(NCCNc1cnccn1)N1CC=C(c2ccccc2)CC1`, the cytotoxicity at 10 µM was 6.39%.

Regarding `COc1ccccc1C(C)CNC(=O)c1c(C)nn(C)c1OC` (configuration not stated), the cytotoxicity at 10 µM is -11.4%.

Consider `Cc1cccc(NC(=O)[C@@H]2CCCN2Cc2ccccc2C#N)n1`, for which the cytotoxicity at 10 µM is -4.11%.

`NC(=O)COc1ccc(CNCc2ccc(Cl)c(F)c2)cc1`: the cytotoxicity at 10 µM is -3.64%.

Regarding `Cc1cc(C)n(Cc2cccc(C(=O)NCCSCC(C)(C)O)c2)n1`, the cytotoxicity at 10 µM is -6.93%.

Regarding `CC1CN(C)c2ccccc2CN1C(=O)c1cnsn1` (configuration not stated), the cytotoxicity at 10 µM came to 0.736%.

Take `COc1ccc(C(C)NC(=O)NCCNc2ccccn2)c(OC)c1` (configuration not stated): the cytotoxicity at 10 µM is 0.00455%.

As for `CCOCc1ccccc1NC(=O)NCC(C)(O)c1cccs1` (configuration not stated), the cytotoxicity at 10 µM is -0.966%.

Regarding `Cc1cc(C)c(CNC(=O)NCC2Cc3ccccc32)c(=O)[nH]1` (configuration not stated), the cytotoxicity at 10 µM is -3.78%.

Regarding `CC(Cn1cccn1)NC(=O)N1CCC(NS(C)(=O)=O)CC1` (configuration not stated), the cytotoxicity at 10 µM was -0.508%.

As for `CNC(=O)CN(C)c1cncc(OCc2ccccc2)n1`, the cytotoxicity at 10 µM is 1.15%.

Turning to `c1ccn2c(SCC3CN=C(N4CCOCC4)S3)ncc2c1` (configuration not stated), the cytotoxicity at 10 µM stood at 11.8%.

As for `O=C1CC(N(C(=O)COc2ccc(F)cc2F)C2CC2)C(=O)N1` (configuration not stated), the cytotoxicity at 10 µM was -3.59%.

`O=C(c1cncc(Br)c1)N1CCCc2c(F)cc(F)cc21`: the cytotoxicity at 10 µM was 2.81%.

For the compound `O=C(CN(Cc1ccco1)C1CC1)Nc1ccc(Br)cn1`, the cytotoxicity at 10 µM was -2.65%.

Turning to `Cc1cc(C)cc(C(=O)N2CCCN(CC(N)=O)CC2)c1`, the cytotoxicity at 10 µM was -5.65%.

Turning to `Cc1cnn(CC(C)NCCc2cccs2)c1` (configuration not stated), the cytotoxicity at 10 µM is -1.52%.

With `CN(C(=O)Cn1nc(-c2ccc(F)cc2)oc1=O)C1CCS(=O)(=O)C1` (configuration not stated), the cytotoxicity at 10 µM amounted to 10.7%.

For the compound `CC(C)c1nc2n(n1)CC(NCc1ccncc1)CC2` (configuration not stated), the cytotoxicity at 10 µM is -13.9%.

As for `O=C(c1ccco1)N1CC[C@@H](N2CCOCC2)[C@@H]1Cc1ccccc1`, the cytotoxicity at 10 µM is -77%.

For `CN(C)Cc1nnc2n1CCN(Cc1ccccn1)CC2`, the cytotoxicity at 10 µM turned out to be 2.05%.

For the compound `Cc1nccc([C@@H]2C[C@@H]3CCN(Cc4ccco4)C[C@H]3O2)n1`, the cytotoxicity at 10 µM is -2.61%.

On to `COc1ccccc1CN(Cc1cccnc1)Cc1nccs1`, for which the cytotoxicity at 10 µM was -1.53%.

In the case of `Cc1noc(C)c1CCCNc1cnccn1`, the cytotoxicity at 10 µM stood at 10.2%.

In the case of `O=C1CC(NCc2ccc(OC(F)F)cc2)CN1Cc1cccc(F)c1` (configuration not stated), the cytotoxicity at 10 µM is -5.29%.

Turning to `CCCn1ccnc1CN1CCCC(CC)(CO)C1` (configuration not stated), the cytotoxicity at 10 µM is 3.44%.

Consider `COCCN(C)C[C@@H]1CN(C(=O)c2ccc(OC)c(F)c2)C[C@@H]1CO`, for which the cytotoxicity at 10 µM is 2.87%.

`CCCn1ccnc1CN1CCCC(O)(CN(C)C)CC1` (configuration not stated): the cytotoxicity at 10 µM was 1.33%.

As to `c1cc(-c2cn[nH]c2)ncc1CN1CCCCC1`, the cytotoxicity at 10 µM was -1.35%.

Consider `OCCc1ncnn1Cc1cccc(Cl)c1`, for which the cytotoxicity at 10 µM came to 18.2%.

With `Cc1ccc2c(c1)OC(C)(C)CC2NC(=O)C1CCN(S(C)(=O)=O)CC1` (configuration not stated), the cytotoxicity at 10 µM was found to be 1.93%.

For `CC(O)c1cccc(N2CCC3(CC2)Nc2ccccc2NC3=O)n1` (configuration not stated), the cytotoxicity at 10 µM is -10.6%.

On to `CCn1nc(C)c(CNC(=O)c2cn(CC3CCCO3)nn2)c1C` (configuration not stated), for which the cytotoxicity at 10 µM is -2.34%.

As to `Cc1noc(C)c1C(=O)N(C)Cc1nc(-c2ccccn2)no1`, the cytotoxicity at 10 µM is -6.23%.

`CN(Cc1cccc(OC(F)F)c1)Cc1nc2c(cnn2C)c(=O)[nH]1`: the cytotoxicity at 10 µM is -0.438%.

Regarding `Cc1noc(Cl)c1CCC(=O)N1CCN(c2cnccn2)CC1`, the cytotoxicity at 10 µM was -3.5%.

As for `CC1CCCCN1CCNC(=O)c1scnc1Cl` (configuration not stated), the cytotoxicity at 10 µM is -6.27%.

`CC(=O)Nc1nc(C(=O)N2CCCC(n3ccnc3C)C2)cs1` (configuration not stated): the cytotoxicity at 10 µM is -9.78%.

Take `Cc1ncc(C(=O)NCCNC(=O)c2ccccc2)s1`: the cytotoxicity at 10 µM is -3.67%.

Regarding `COc1ccc(C(C)N(C)Cc2nc3c(cnn3C)c(=O)[nH]2)cc1` (configuration not stated), the cytotoxicity at 10 µM was -7.42%.

Turning to `c1csc(-c2noc(CNC3CCc4ncnn4C3)n2)c1` (configuration not stated), the cytotoxicity at 10 µM was -9.3%.

In the case of `O=C(c1cc2c(s1)CCCC2)N1CCCC1Cn1cccn1` (configuration not stated), the cytotoxicity at 10 µM was -11.9%.

On to `CCn1ccnc1CN1CCN(CC(O)c2ccc(OC)cc2)CC1` (configuration not stated), for which the cytotoxicity at 10 µM is -15.1%.

As for `Cc1ccc(N2CCCC(NCc3cnc(C)s3)C2)nn1` (configuration not stated), the cytotoxicity at 10 µM was -0.755%.

As for `COc1c(CNC2CCN(C(=O)C3CC3)CC2)c(C(C)C)nn1C`, the cytotoxicity at 10 µM is -4.72%.

Turning to `CNc1cc2c(nn1)CCN(C(=O)C1CCCc3ccccc31)C2` (configuration not stated), the cytotoxicity at 10 µM is -17.2%.

In the case of `Cc1cc(CNC(=O)N2CCCN(Cc3ccccc3)CC2)no1`, the cytotoxicity at 10 µM is -8.26%.

Consider `COc1ccccc1OCC(=O)NS(=O)(=O)c1ccc(Br)s1`, for which the cytotoxicity at 10 µM is -8.72%.

In the case of `CN(C)C(=O)[C@]12CCCN(CC3CC3)C[C@H]1CN(c1ccccn1)C2`, the cytotoxicity at 10 µM worked out at 3.68%.

With `CN(Cc1ccco1)[C@@H]1CN(Cc2ccccn2)C[C@@H]2CCCO[C@@H]21`, the cytotoxicity at 10 µM was determined as 0.34%.

Consider `CN(C)C(=O)COC[C@@H]1CC[C@H]2[C@H](CCN2c2ncccn2)O1`, for which the cytotoxicity at 10 µM amounted to 15.6%.

For the compound `Cn1cc(CN2C[C@@H]3COC[C@H](C(=O)Nc4cccnc4)[C@@H]3C2)cn1`, the cytotoxicity at 10 µM came out at 9.34%.

As for `O=C(NCc1cncc2c1CCN(C1CCOC1)C2)c1ccco1` (configuration not stated), the cytotoxicity at 10 µM was determined as 0.797%.

For `Cc1cnc2n1CCN(C)C21CCN(C(=O)CC(C)C)CC1`, the cytotoxicity at 10 µM was -5.85%.

As for `O=C(N1CCOCC1)N1CCc2ncnc(Oc3cccnc3)c2CC1`, the cytotoxicity at 10 µM was -0.82%.

With `Cn1cccc1C(=O)N[C@@H]1CN(CC2CC2)[C@@H]2COC[C@@H]21`, the cytotoxicity at 10 µM was determined as 1.66%.

With `Cc1nc(=O)c(CC(=O)N2C[C@@H]3CC[C@H]2CN(C(=O)N(C)C)C3)c(C)[nH]1`, the cytotoxicity at 10 µM is 7.6%.

For `Cc1ccc(-n2cc3[nH]c(=O)n(C(C)C)n3c2=O)cc1`, the cytotoxicity at 10 µM is -8.9%.
